In ChEMBL document CHEMBL4689842, “EUbOPEN Chemogenomics Library wave 1” (2021):

System: HEK-293T
Assay: Multiplex assay against HEK293T;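 on Population Tubulin-Different-Phenotype (%): share of the cells with healthy nuclei that show this phenotype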
Assay type: toxicity, cell-based
Conditions: human
How it was run: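 Compound was added to live cells that had been stained at seeding with Hoechst33342, BioTracker Green Microtubule Cytoskeleton Dye, MitoTracker Red and Annexin V Alexa Fluor 680, and imaging followed on a CQ1 microscope at 37°C and 5% CO2. CellPathfinder machine-learning gating divided cells into Hoechst high-intensity objects or normal cells, normal cells into healthy, pyknosed or fragmented nuclei, and pyknosed cells into mitotic or apoptotic. Tubulin, mitochondrial-mass and membrane-permeability phenotypes are per cents of healthy-nucleus cells.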

[1] = 12 h, 1 µM, compound concentration 1 uM, replicate 1
[2] = 12 h, 1 µM, compound concentration 1 uM, replicate 2
[3] = 12 h, 10 µM, compound concentration 10 uM, replicate 1
[4] = 12 h, 10 µM, compound concentration 10 uM, replicate 2
[5] = 24 h, 1 µM, compound concentration 1 uM, replicate 1
[6] = 24 h, 1 µM, compound concentration 1 uM, replicate 2
[7] = 24 h, 10 µM, compound concentration 10 uM, replicate 1
[8] = 24 h, 10 µM, compound concentration 10 uM, replicate 2
[9] = 48 h, 1 µM, compound concentration 1 uM, replicate 1
[10] = 48 h, 1 µM, compound concentration 1 uM, replicate 2
[11] = 48 h, 10 µM, compound concentration 10 uM, replicate 1
[12] = 48 h, 10 µM, compound concentration 10 uM, replicate 2

With `C[C@]12CC[C@@H]3c4ccc(O)cc4CC[C@H]3[C@@H]1CC[C@@H]2O` [ESTRADIOL] the “Population Apoptotic (%)” value [1] was 40%, the “Population Fragmented Nuclei (%)” value [1] was 10% and the “Population Healthy Nuclei (%)” value [1] was 45%. For the same molecule, the “Population Hoechst High Intensity Objects (%)” value [1] was 14%, the “Population Membrane Permeable-Phenotype (%)” value [1] was 1% and the “Population Mitochondria Different-Phenotype (%)” value [1] was 72%. The “Population Mitotic Cells (%)” value [1] was 59%, the “Population Normal (%)” value [1] was 85% and the “Population Pyknosed Nuclei (%)” value [1] was 44%. For the same molecule, the “Population Tubulin-Different-Phenotype (%)” value [1] was 41%, the “Population Apoptotic (%)” value [2] was 4% and the “Population Fragmented Nuclei (%)” value [2] was 7%. For the same molecule, the “Population Healthy Nuclei (%)” value [2] was 42%, the “Population Hoechst High Intensity Objects (%)” value [2] was 3% and the “Population Membrane Permeable-Phenotype (%)” value [2] was 3%. The “Population Mitochondria Different-Phenotype (%)” value [2] was 10%, the “Population Mitotic Cells (%)” value [2] was 95% and the “Population Normal (%)” value [2] was 96%. For the same molecule, the “Population Pyknosed Nuclei (%)” value [2] was 50%, the “Population Tubulin-Different-Phenotype (%)” value [2] was 11% and the “Population Apoptotic (%)” value [3] was 42%. For the same molecule, the “Population Fragmented Nuclei (%)” value [3] was 11%, the “Population Hoechst High Intensity Objects (%)” value [3] was 15% and the “Population Membrane Permeable-Phenotype (%)” value [3] was 0%. For the same molecule, the “Population Mitochondria Different-Phenotype (%)” value [3] was 76%, the “Population Mitotic Cells (%)” value [3] was 57% and the “Population Normal (%)” value [3] was 84%. The “Population Pyknosed Nuclei (%)” value [3] was 52%, the “Population Tubulin-Different-Phenotype (%)” value [3] was 29% and the “Population Apoptotic (%)” value [4] was 10%. The “Population Fragmented Nuclei (%)” value [4] was 5%, the “Population Healthy Nuclei (%)” value [4] was 36% and the “Population Hoechst High Intensity Objects (%)” value [4] was 5%. The “Population Membrane Permeable-Phenotype (%)” value [4] was 1%, the “Population Mitochondria Different-Phenotype (%)” value [4] was 11% and the “Population Mitotic Cells (%)” value [4] was 89%. The “Population Normal (%)” value [4] was 94%, the “Population Pyknosed Nuclei (%)” value [4] was 58% and the “Population Tubulin-Different-Phenotype (%)” value [4] was 9%. For the same molecule, the “Population Apoptotic (%)” value [5] was 37%, the “Population Fragmented Nuclei (%)” value [5] was 12% and the “Population Healthy Nuclei (%)” value [5] was 52%. The “Population Hoechst High Intensity Objects (%)” value [5] was 16%, the “Population Membrane Permeable-Phenotype (%)” value [5] was 1% and the “Population Mitochondria Different-Phenotype (%)” value [5] was 45%. The “Population Mitotic Cells (%)” value [5] was 62%, the “Population Normal (%)” value [5] was 83% and the “Population Pyknosed Nuclei (%)” value [5] was 34%. The “Population Tubulin-Different-Phenotype (%)” value [5] was 34%, the “Population Apoptotic (%)” value [6] was 6% and the “Population Fragmented Nuclei (%)” value [6] was 3%. For the same molecule, the “Population Healthy Nuclei (%)” value [6] was 64%, the “Population Hoechst High Intensity Objects (%)” value [6] was 3% and the “Population Membrane Permeable-Phenotype (%)” value [6] was 10%. The “Population Mitochondria Different-Phenotype (%)” value [6] was 6%, the “Population Mitotic Cells (%)” value [6] was 93% and the “Population Normal (%)” value [6] was 96%. For the same molecule, the “Population Pyknosed Nuclei (%)” value [6] was 31%, the “Population Tubulin-Different-Phenotype (%)” value [6] was 21% and the “Population Apoptotic (%)” value [7] was 39%. The “Population Fragmented Nuclei (%)” value [7] was 11%, the “Population Healthy Nuclei (%)” value [7] was 46% and the “Population Hoechst High Intensity Objects (%)” value [7] was 16%. The “Population Membrane Permeable-Phenotype (%)” value [7] was 1%, the “Population Mitochondria Different-Phenotype (%)” value [7] was 53% and the “Population Mitotic Cells (%)” value [7] was 60%. The “Population Normal (%)” value [7] was 83%, the “Population Pyknosed Nuclei (%)” value [7] was 41% and the “Population Tubulin-Different-Phenotype (%)” value [7] was 39%. The “Population Apoptotic (%)” value [8] was 7%, the “Population Fragmented Nuclei (%)” value [8] was 5% and the “Population Healthy Nuclei (%)” value [8] was 47%. The “Population Hoechst High Intensity Objects (%)” value [8] was 5%, the “Population Membrane Permeable-Phenotype (%)” value [8] was 8% and the “Population Mitochondria Different-Phenotype (%)” value [8] was 12%. For the same molecule, the “Population Mitotic Cells (%)” value [8] was 92%, the “Population Normal (%)” value [8] was 94% and the “Population Pyknosed Nuclei (%)” value [8] was 47%. For the same molecule, the “Population Tubulin-Different-Phenotype (%)” value [8] was 12%, the “Population Apoptotic (%)” value [9] was 42% and the “Population Fragmented Nuclei (%)” value [9] was 15%. For the same molecule, the “Population Healthy Nuclei (%)” value [9] was 61%, the “Population Hoechst High Intensity Objects (%)” value [9] was 13% and the “Population Membrane Permeable-Phenotype (%)” value [9] was 3%. The “Population Mitochondria Different-Phenotype (%)” value [9] was 20%, the “Population Mitotic Cells (%)” value [9] was 57% and the “Population Normal (%)” value [9] was 86%. The “Population Pyknosed Nuclei (%)” value [9] was 23%, the “Population Tubulin-Different-Phenotype (%)” value [9] was 25% and the “Population Apoptotic (%)” value [10] was 3%. The “Population Fragmented Nuclei (%)” value [10] was 5%, the “Population Healthy Nuclei (%)” value [10] was 81% and the “Population Hoechst High Intensity Objects (%)” value [10] was 3%. For the same molecule, the “Population Membrane Permeable-Phenotype (%)” value [10] was 8%, the “Population Mitochondria Different-Phenotype (%)” value [10] was 3% and the “Population Mitotic Cells (%)” value [10] was 96%. For the same molecule, the “Population Normal (%)” value [10] was 96%, the “Population Pyknosed Nuclei (%)” value [10] was 13% and the “Population Tubulin-Different-Phenotype (%)” value [10] was 13%. For the same molecule, the “Population Apoptotic (%)” value [11] was 29%, the “Population Fragmented Nuclei (%)” value [11] was 16% and the “Population Healthy Nuclei (%)” value [11] was 56%. The “Population Hoechst High Intensity Objects (%)” value [11] was 11%, the “Population Membrane Permeable-Phenotype (%)” value [11] was 1% and the “Population Mitochondria Different-Phenotype (%)” value [11] was 30%. The “Population Mitotic Cells (%)” value [11] was 70%, the “Population Normal (%)” value [11] was 88% and the “Population Tubulin-Different-Phenotype (%)” value [11] was 25%. The “Population Apoptotic (%)” value [12] was 11%, the “Population Fragmented Nuclei (%)” value [12] was 3% and the “Population Healthy Nuclei (%)” value [12] was 69%. The “Population Hoechst High Intensity Objects (%)” value [12] was 4%, the “Population Membrane Permeable-Phenotype (%)” value [12] was 3% and the “Population Mitochondria Different-Phenotype (%)” value [12] was 4%. The “Population Mitotic Cells (%)” value [12] was 88%, the “Population Normal (%)” value [12] was 95% and the “Population Pyknosed Nuclei (%)” value [12] was 26%. For the same molecule, the “Population Tubulin-Different-Phenotype (%)” value [12] was 10%.
